Measured values from ChEMBL document CHEMBL4354873, “Rationally Designed Small-Molecule Inhibitors Targeting an Unconventional Pocket on the TLR8 Protein-Protein Interface” (J Med Chem, 2020).
pIC50: −log10 of the molar value. Active and inactive are the calls of the source. The calls are words filed in the database; no cut-off is given here.

Legend:
Toll-like receptor 8 = target: T1, Toll-like receptor 8 (Homo sapiens, UniProt Q9NR97); assay: Inhibition of human TLR8 expressed in HEK-Blue cells assessed as inhibition of R848-induced NF-kappaB activation measured after 24 hrs by quanti-blue based SEAP reporter gene assay; format: cell-based
T1 sequence (Q9NR97 whole entry): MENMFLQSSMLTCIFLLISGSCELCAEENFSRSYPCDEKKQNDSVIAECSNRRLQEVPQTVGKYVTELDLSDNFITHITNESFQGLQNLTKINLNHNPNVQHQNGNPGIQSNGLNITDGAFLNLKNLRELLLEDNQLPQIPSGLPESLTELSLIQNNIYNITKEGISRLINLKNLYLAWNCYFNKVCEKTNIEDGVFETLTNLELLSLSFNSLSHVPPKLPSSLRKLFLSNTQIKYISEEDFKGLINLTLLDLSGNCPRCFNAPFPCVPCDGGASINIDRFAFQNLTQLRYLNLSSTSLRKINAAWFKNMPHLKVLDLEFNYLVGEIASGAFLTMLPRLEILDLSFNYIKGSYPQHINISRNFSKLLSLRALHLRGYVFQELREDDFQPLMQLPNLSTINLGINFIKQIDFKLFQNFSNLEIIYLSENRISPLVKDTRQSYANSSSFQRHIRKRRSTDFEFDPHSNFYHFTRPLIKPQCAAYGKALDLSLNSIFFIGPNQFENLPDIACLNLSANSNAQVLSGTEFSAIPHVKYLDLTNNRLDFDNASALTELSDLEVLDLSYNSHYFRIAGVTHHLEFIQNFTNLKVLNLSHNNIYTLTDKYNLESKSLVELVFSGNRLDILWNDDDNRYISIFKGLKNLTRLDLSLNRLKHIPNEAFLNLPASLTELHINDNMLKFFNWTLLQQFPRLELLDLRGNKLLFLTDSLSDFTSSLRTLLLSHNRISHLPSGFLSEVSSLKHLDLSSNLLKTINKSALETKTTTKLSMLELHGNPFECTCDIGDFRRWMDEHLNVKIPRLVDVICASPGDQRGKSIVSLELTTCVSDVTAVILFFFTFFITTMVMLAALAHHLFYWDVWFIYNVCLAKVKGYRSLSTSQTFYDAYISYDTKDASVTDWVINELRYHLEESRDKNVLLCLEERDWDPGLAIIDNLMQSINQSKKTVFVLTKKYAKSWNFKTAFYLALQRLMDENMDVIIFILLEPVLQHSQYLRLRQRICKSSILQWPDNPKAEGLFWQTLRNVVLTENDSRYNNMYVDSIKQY

[1] = Cytotoxicity against HEK-Blue cells expressing human TLR8 assessed as reduction in cell viability measured after 24 hrs by CCK8 assay; format: cell-based
Summary of the method: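 CCK-8 viability: compounds incubated 24 h at 37 °C with HEK-Blue TLR8 cells (4 × 10⁴ cells/well) or PBMCs (3 × 10⁶ cells/mL). CCK-8 was added at 1:10 for up to 2 h, then absorbance read at 450 nm. Values normalized to untreated cells as 100% survival.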

[2] = target: T2, Toll-like receptor 8 (Homo sapiens) (UniProt Q9NR97); assay: Inhibition of human TLR8 expressed in HEK-Blue cells assessed as inhibition of R848-induced TNFalpha mRNA level at 1 uM measured after 8 hrs by Trizol reagent based qRT-PCR analysis; format: cell-based
T2 sequence (whole entry): T1 sequence (Q9NR97 whole entry)
Summary of the method: (§1)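 RT-qPCR: HEK-Blue TLR8 cells seeded at 1 × 10⁶/well and grown 24 h, then switched to serum-free medium. Treated with R848 4 µg/mL ± compound 1 µM for 8 h. Total RNA extracted with TRIzol, reverse transcribed, TNF-α and IL-8 mRNA quantified. Three independent biological replicates, mean ± s.d.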

[3] = target: T2, Toll-like receptor 8 (Homo sapiens); assay: Inhibition of human TLR8 expressed in HEK-Blue cells assessed as inhibition of R848-induced IL-8 mRNA level at 1 uM measured after 8 hrs by Trizol reagent based qRT-PCR analysis; format: cell-based; summary of the method: as §1
[4] = target: T2, Toll-like receptor 8 (Homo sapiens); assay: Inhibition of TLR8 in human PBMC assessed as reduction in R848-induced TNFalpha production measured after 24 hrs by ELISA
Summary of the method: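 PBMCs from healthy donors isolated by density gradient centrifugation and cultured at once at 3 × 10⁶ cells/mL in RPMI 1640. Cells received R848 and varying compound concentrations for 24 h. Supernatants spun 10 min at 4 °C, frozen at −80 °C, and TNF-α measured by ELISA.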

Structure (SMILES)	pIC50 (Toll-like receptor 8)	Activity [1]	also measured
CSc1nnc(CCCO)n1-c1cccnc1	< 4.70		
CSc1nnc(CCCO)n1-c1ccc(Cl)cc1Cl		Non-Toxic	
Cc1nc(-c2nnc(SCc3ccccc3)n2-c2cccc(F)c2)cs1		Non-Toxic	
Fc1cccc(-n2c(SCc3c(Cl)cccc3Cl)nnc2C2CC2)c1		Non-Toxic	
CSc1nnc(CCCO)n1C1CCCCC1	< 4.70		

Continued, in another order:

pIC50 (Toll-like receptor 8)	Structure (SMILES)	Activity [1]	also measured
5.05	CSc1nnc(O)n1-c1ccc(Cl)cc1Cl		
< 4.70	NC(=O)Sc1nnc(CCCO)n1-c1ccc(Cl)cc1Cl		
< 4.70	NC(=O)CSc1nnc(CCCO)n1-c1ccc(Cl)cc1Cl		
< 4.70	OCCCc1nnc(S)n1-c1ccc(Cl)cc1Cl		inhibition [2]: inactive; inhibition [3]: inactive; inhibition [4]: inactive
